Experimental data from ChEMBL document CHEMBL1128177, “A 3-amino-4-hydroxy-3-cyclobutene-1,2-dione-containing glutamate analogue exhibiting high affinity to excitatory amino acid receptors” (J Med Chem, 1995).
pIC50: −log10 of the molar value.

Experiments:
[1] = target: Glutamate NMDA receptor; test: Inhibition of stimulus-evoked […] NMDA receptor response in lateral perforant path of the rat hippocampus.; type: functional, tissue-based
Outline: (§1)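 Rat hippocampal slices (500 µm, male Sprague-Dawley, 30-50 days) with perforant path stimulation (0.1 ms, 4-30 V, 0.1 Hz). Field potential recorded in the dentate granule cell synaptic field of the lateral or medial perforant path at 34 °C. Drug doubled every 4 min from subthreshold up to >70% inhibition or 8 mM. IC50 interpolated from fractional peak amplitude vs log concentration; mean of ≥4 experiments.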

[2] = organism: Rattus norvegicus; test: (§2) Inhibition of stimulus-evoked kainate/AMPA receptor responses in CA1 pyramidal cells of the rat hippocampus before QUIS exposure.; type: functional, organism-based
Outline: (§3)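 Schaffer collateral-evoked CA1 field potential in 500 µm rat hippocampal slices, recording medium with 2.4 mM Mg2+, 34 °C. IC50 from 4-min doubling concentration steps, interpolated at 50% peak-amplitude loss; mean of ≥4 experiments. Measured first, then after 5 min 16 μM L-quisqualic acid and washout, then again after 5 min 2 mM L-α-aminoadipic acid and washout.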

[3] = target: Glutamate NMDA receptor; test: (§4) Inhibition of stimulus-evoked CA1 pyramidal cell NMDA receptor of the rat hippocampus.; type: functional, tissue-based
Outline: (§5)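 Transverse hippocampal slices (500 µm) from 30-50 day male Sprague-Dawley rats. Schaffer collateral stimulation at 0.1 ms, 4-30 V, 0.1 Hz. Extracellular field potential peak amplitude recorded in CA1 stratum radiatum at 34 °C. Medium held 0.1 mM Mg2+ plus 10 μM CNQX to isolate NMDA responses. Drug doubled every 4 min from subthreshold until >70% decline or 8 mM. IC50 interpolated from the log concentration plot; mean of ≥4 experiments.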

[4] = organism: Rattus norvegicus; test: (§6) Inhibition of stimulus-evoked kainate/AMPA receptor responses in CA1 pyramidal cells of the rat hippocampus after QUIS exposure.; type: functional, organism-based; outline: as §3
[5] = organism: Rattus norvegicus; test: as §6; type: functional; outline: as §3
[6] = organism: Rattus norvegicus; test: as §2; type: functional; outline: as §3
[7] = target: T1, Glutamate NMDA receptor (Rattus norvegicus) (UniProt P35439+Q00959+Q00960+Q00961+Q62645+Q8VHN2+Q9R1M7); test: as §4; type: functional, tissue-based; outline: as §5
[8] = target: T1, Glutamate NMDA receptor (Rattus norvegicus); test: Inhibition of stimulus-evoked […] NMDA receptor response in medial perforant path of the rat hippocampus.; type: functional, tissue-based; outline: as §1
[9] = organism: Rattus norvegicus; test: Inhibition of stimulus-evoked response in lateral perforant path of the rat hippocampus.
[10] = organism: Rattus norvegicus; test: Inhibition of stimulus-evoked kainate/AMPA receptor responses in CA1 pyramidal cells of the rat hippocampus after reversal with alpha AA.; type: functional; outline: as §3

pIC50 [1]	pIC50 [2]	pIC50 [3]	pIC50 [4]	C50 [7]	C50 [8]	C50 [9]	SMILES	C50 [5]	C50 [6]	C50 [10]
< 2.00	< 2.00	2.28	< 2.00				NCCC/N=c1\c(O)c(O)c1=O			
				0.01 mM	0.0059 mM	0.0034 mM	N[C@@H](C/N=c1\c(O)c(O)c1=O)C(=O)O	0.00055 mM	0.0011 mM	0.001 mM
				3.5 mM		> 10 mM	Cl.NCC/N=c1\c(O)c(O)c1=O	>10 mM	>10 mM	
